This note sets out measurements from ChEMBL document CHEMBL1158986, “New antimicrobial filicinic acid derivatives from Hypericum drummondii” (1991).

Holding throughout (assay type): functional
Experiment [1] has as its system Bacillus subtilis. In words: Antimicrobial activity against Bacillus subtilis after 24 hrs by twofold serial broth dilution technique. In outline:
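B. subtilis (ATCC 6633) cultured in eugon broth. MIC by twofold serial broth dilution, compounds tested over 0.20–100 μg/ml. Tubes incubated at 30°, read after 24 h. MIC taken as the lowest concentration inhibiting growth. Streptomycin sulfate as standard control.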
Background: Broth dilution looks for growth in wells or tubes with falling amounts of substance.

In experiment [2] the test system is Mycolicibacterium smegmatis. In words: Antimicrobial activity against Mycobacterium smegmatis after 48 hrs by twofold serial broth dilution technique. In outline:
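Mycobacterium smegmatis (ATCC 607) grown in eugon broth. Twofold serial broth dilution from 0.20 to 100 μg/ml, tubes kept at 37°, MIC read after 48 h as the lowest concentration preventing growth. Streptomycin sulfate included as standard control.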

For experiment [3], the system named is Staphylococcus aureus. Put plainly: Antimicrobial activity against Staphylococcus aureus after 24 hrs by twofold serial broth dilution technique. In outline:
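S. aureus (ATCC 6538) cultured in eugon broth. Twofold serial broth dilution covering 0.20–100 μg/ml. Incubation at 37° for 24 h. MIC is the lowest concentration with no growth. Streptomycin sulfate served as standard control.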

Molecules are shown by their SMILES. Converted amounts (≈) assume the structure as drawn.

What is called MIC is the lowest concentration that inhibits growth of the organism. A lower MIC goes with inhibition by little substance. On to `CC(=O)C1=C(O)C(C)(CC=C(C)C)C(O)=C(Cc2c(O)c3c(c(C(C)=O)c2O)OC(C)(C)C=C3)C1=O` (stereo not given) [DRUMMONDIN D], for which the values for the MIC in experiment [1], in experiment [2] and in experiment [3] were 0.39 µg/mL (≈ 0.785 µM), 1.56 µg/mL (≈ 3.14 µM) and 0.78 µg/mL (≈ 1.57 µM), respectively.
For the compound `CC(=O)C1=C(O)C(C)(CC=C(C)C)C(O)=C(Cc2c(OCC=C(C)C)cc(O)c(C(C)=O)c2O)C1=O` (stereo not given) [DRUMMONDIN E], the MIC in experiment [1] came to 0.2 µg/mL (≈ 0.401 µM); in experiment [2] it was 3.12 µg/mL (≈ 6.26 µM); in experiment [3] it was 0.39 µg/mL (≈ 0.782 µM).
`CC(=O)C1=C(O)C(C)(CC=C(C)C)C(O)=C(Cc2c(O)c(CC=C(C)C)c(O)c(C(C)=O)c2O)C1=O` (stereo not given) [DRUMMONDIN F]: the MIC was 0.78 µg/mL (≈ 1.56 µM) in experiment [1], 1.56 µg/mL (≈ 3.13 µM) in experiment [2] and 0.78 µg/mL (≈ 1.56 µM) in experiment [3].
With `CC(=O)C1=C(O)C(C)(CC=C(C)C)C(O)=C(Cc2c(O)c(C(C)=O)c(O)c3c2OC(C)(C)C=C3)C1=O` (stereo not given) [ISODRUMMONDIN D], the MIC in experiment [1] came to 0.2 µg/mL (≈ 0.403 µM); in experiment [2] it was 1.56 µg/mL (≈ 3.14 µM); in experiment [3] it was 0.78 µg/mL (≈ 1.57 µM).
The like results for `CN[C@@H]1[C@H](O[C@H]2[C@H](O[C@H]3[C@H](O)[C@@H](O)[C@H](N=C(N)N)[C@@H](O)[C@@H]3N=C(N)N)O[C@@H](C)[C@]2(O)C=O)O[C@@H](CO)[C@H](O)[C@H]1O` [STREPTOMYCIN] were, in that order, 0.78 µg/mL (≈ 1.34 µM), 1.56 µg/mL (≈ 2.68 µM) and 12.5 µg/mL (≈ 21.5 µM).
